Screening results (PubChem)
Sampled rows, rich in hits. Any-hit rate of the full collection: about 2.9%.
TRPC4 potent: allosterically enhances the mouse TRPC4 cation channel; Q9QUQ5; HEK293 TRPC4beta/mu-opioid, DAMGO EC20, Fluo-4 Ca2+ flux; hits give high values; B-score at 10 µM; hit rate 0.42% among 310,000;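 active = B-score of calcium response area above 5 SD of library B-scores, with initial fluorescence ratio within 5 SD of library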;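 also: B-score of integrated fluorescence ratio over time as area under calcium response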
TRPC6 inhibitor: inhibitors of mouse TRPC6 channel | HEK293-TRPC6, membrane potential dye, ACh-evoked depolarization; hits give low values | B-score at 10 µM | hit rate 1.1% among 310,000 | AID 2553;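 active = B-score under library mean minus 3 SD, initial fluorescence not abnormally high, positive integrated signal ratio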;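 also: B-score derived from integrated fluorescence ratio over the kinetic read; more negative B-score means stronger inhibition of depolarization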
Kir21 block: blocks the mouse Kir2.1 inward-rectifier potassium channel; P35561; HEK293-Kir2.1, FluxOR thallium flux fluorescence; hits give low values; B-score at 10 µM; hit rate 0.85% among 310,000; AID 1672;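 active = fluorescence ratio B-score at or below minus 3 SD of library scores, with starting-brightness B-score within 2 SD, cut at about -4.2 in these data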;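 also: channel flux triggered by added potassium and thallium sulfate stimulus; B-score of peak minus minimum fluorescence over baseline after thallium stimulus; more negative B-score means stronger Kir2.1 block with less thallium influx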
Target sequence (P35561 whole entry, looked up): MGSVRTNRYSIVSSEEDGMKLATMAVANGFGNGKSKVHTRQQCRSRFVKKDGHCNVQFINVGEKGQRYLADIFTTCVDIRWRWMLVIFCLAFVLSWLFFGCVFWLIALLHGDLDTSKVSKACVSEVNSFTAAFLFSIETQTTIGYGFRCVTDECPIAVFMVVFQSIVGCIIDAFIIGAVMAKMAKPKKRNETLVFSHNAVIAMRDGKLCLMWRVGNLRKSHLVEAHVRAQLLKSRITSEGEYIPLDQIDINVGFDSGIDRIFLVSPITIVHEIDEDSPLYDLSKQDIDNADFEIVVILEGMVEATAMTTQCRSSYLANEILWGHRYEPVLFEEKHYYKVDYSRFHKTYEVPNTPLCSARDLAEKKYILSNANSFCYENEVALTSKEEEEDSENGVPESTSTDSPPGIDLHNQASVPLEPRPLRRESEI
TRPC4 inh: blocks the mouse TRPC4 cation channel | B-score at 10 µM | hit rate 0.39% among 300,000 | AID 2247 | HEK293 TRPC4beta/mu-opioid, DAMGO-evoked Fluo4 calcium flux; hits give low values;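 active = B-score over 3 SD under the library average, no early fluorescence shift, positive overall ratio signal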
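Material: HEK293 cells with stable TRPC4beta plus mu-opioid receptor expression; probe or stimulus: DAMGO in two steps, submaximal then maximal; technique: Fluo4 calcium fluorescence by kinetic imaging, 5 s 1 Hz baseline; measure: integrated fluorescence ratio relative to baseline, converted to per-well B score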
TRPC4 act: TRPC4 (mouse) channel activation; Q9QUQ5; HEK293 TRPC4beta/mu-opioid, Fluo4 calcium fluorescence; hits give high values; B-score at 10 µM; hit rate 0.49% among 310,000;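 active = B-score above 5 SD of library B-scores, and initial fluorescence ratio not above library mean plus 5 SD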;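 also: positive B-score marks a calcium rise read as TRPC4 activation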
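Technique: kinetic Fluo4 calcium fluorescence; Test system: TRPC4beta and mu-opioid receptor HEK293 stable cells; Measure: B-scored integrated calcium fluorescence ratio; Benchmarks: low control buffer alone, high control maximal DAMGO; Schedule: 45 min room-temperature Fluo4 loading, 110 s read.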
TRPC6 act: activators of mouse TRPC6 channel; Q61143; HEK293-TRPC6 membrane potential dye fluorescence; hits give high values; B-score at 10 µM; hit rate 0.13% among 310,000;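 active = B-score of the integrated fluorescence ratio above library mean plus 3 SD, and starting fluorescence ratio within library mean plus 5 SD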;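 also: higher score means more depolarization so channel activation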
* hit, by the source's call; i = inactive.

SMILES	TRPC4 potent	TRPC6 inhibitor	Kir21 block	TRPC4 inh	TRPC4 act	TRPC6 act
CN1CCCC(OC(=O)c2ccccc2Br)C1 (stereo not given)	10*	i	0.47	i	i	i
CC(=O)Nc1ccc(S(=O)(=O)N2CCN(S(=O)(=O)N3CCC(C)CC3)CC2)cc1	i	i	2.21	i	i	i
N#CC(C#N)=C(N)Nc1cccc(Cl)c1	i	i	-0.13	i	i	i
CC1CCN(CCCCOc2ccc(C(=O)c3ccccc3)cc2)CC1	i	i	-5.48*	i	i	i
CCCCCCn1c(C(C)NC(=O)c2ccco2)nc2ccccc21 (stereo not given)	i	i	-9.02*	i	i	i
Cc1ccc2nc(CSc3nnc(-c4ccco4)n3-c3ccccc3)cc(=O)n2c1	i	i	1.1	i	i	i
CCC(C(=O)OCC(=O)NC(=O)c1ccccc1OC)c1ccccc1 (stereo not given)	i	i	-8.06*	i	i	i
CN(Cc1ccccc1)C(=O)CCC1CCN(C(=O)CCC(F)(F)F)CC1	i	i	-0.68	i	i	i
COc1cccc(CNC(=O)CCC2CCCN(Cc3cc(Cl)ccc3O)C2)c1 (stereo not given)	i	i	-2.16	-7*	i	i
Clc1ccc2nc(C3CCN(Cc4ccccc4)CC3)[nH]c2c1	i	i	-6.78*	i	i	i
C=CCn1c(SCC(=O)Nc2ccc(OC)cc2)nc2c([nH]c3ccccc32)c1=O	i	i	0.79	i	i	i
CCc1nnc(NC(=O)COc2ccccc2[N+](=O)[O-])s1	i	i	-1.53	i	i	i
Cc1ccc(S(=O)(=O)N(Cc2ccccc2)Cc2ccco2)cc1	14*	i	-5.04*	i	i	i
Cc1cc(/C=N/NC(=O)c2cccc([N+](=O)[O-])c2)c(C)n1-c1ccc(Cl)cc1Cl	i	i	0.35	-6*	i	i
O=S(=O)(c1ccc(Cl)c(Cl)c1)c1snnc1-c1ccccc1	i	i	-4.25*	i	i	i
O=C(O)c1ccc(NC(=O)c2ccccc2NC(=O)c2ccccc2Cl)cc1	i	i	0.09	i	i	i
Nc1nc2c(s1)CCCCCCCCCC2	i	i	-7.41*	i	i	i
COc1ccc(C2=C(SC)CC2=NC(C)(C)C)cc1	i	i	-2.64	i	i	i
CCOc1ccccc1OCCCCCc1c(C)n[nH]c1C	i	i	-4.81*	i	i	i
Cc1ccc([N+](=O)[O-])cc1S(=O)(=O)NCCc1c(C)[nH]c2c(C)cccc12	i	i	0.35	i	i	i
Cc1ccc(C(O)(CNCc2ccccc2)c2ccccc2)cc1 (stereo not given)	i	i	-10.5*	i	i	i
Cc1ccc(SCCC(=O)NCCSCc2ccco2)cc1	i	i	-0.49	i	i	i
CNc1nc(SCc2ccccc2Cl)nc2c1CCCC2	i	i	3.55	-6*	i	i
Cc1ccc(NS(=O)(=O)c2ccc(C(=O)NCc3ccccn3)cc2)cc1	i	i	0.4	i	44*	i
O=C1C=CC(=O)C(C2=C3C(=O)N(CCc4ccccc4)CC(=O)N3CCC2)=C1	i	i	-7.03*	i	i	i
SMILES	TRPC4 potent	TRPC6 inhibitor	Kir21 block	TRPC4 inh	TRPC4 act	TRPC6 act
Cc1cccc(C)c1OCC(=O)Nc1ccccc1N1CCCCC1	i	i	1.12	i	i	i
CCCCNC(=S)Nc1cc([N+](=O)[O-])ccc1C	i	i	-2.27	i	i	i
O=C(CNCC1CCCCC1)Nc1ccc(OC(F)(F)F)cc1	i	i	0.85	i	43*	i
COc1ccccc1OCC(=O)Nc1cc(S(=O)(=O)N2CCCCC2)ccc1N1CCCCC1	i	i	0.18	i	i	i
Cc1c(C(=O)c2ccc(Cl)c(Cl)c2)cnc2cc3c(cc12)OCO3	i	i	-0.01	i	i	i
OC1(c2ccc(Br)cc2)CN(c2ccccc2)C2=[N+]1CCS2 (stereo not given)	i	i	2.1	i	93*	i
CCC(C)NC(=O)NCc1ccccc1F (stereo not given)	i	i	-0.27	i	i	i
Cc1ccc2cccc(S(=O)(=O)Nc3ccc4c(c3)OCO4)c2n1	i	i	-5.32*	i	i	i
C=CCN(C)CC/C=C1\c2ccccc2CSc2ccccc21	i	i	-3.98	-5*	i	i
O=C(c1ccccc1)c1coc2ccc(O)c(CN3CCOCC3)c12	i	i	-6.28*	i	i	i
O=C(NC1CCCC1)c1n[nH]c2ccccc12	i	i	-1.66	i	i	i
CN1CCCC(OC(=O)c2cccc(Cl)c2)C1 (stereo not given)	12*	i	0.49	i	45*	i
OCCN(CCO)c1ncnc2c1sc1nc(N3CCOCC3)c3c(c12)CCCC3	15*	i	2.17	i	i	i
CC(C)Oc1ccccc1OCCCOc1cccc2cccnc12	i	i	-6.56*	i	i	i
O=C(Cn1nc(Cc2cccnc2)c2ccccc2c1=O)Nc1ccccc1F	i	i	-1.14	i	i	i
CCOc1ccccc1CN1CCNC(=O)C1CC(=O)N(C)C1CCOCC1 (stereo not given)	i	i	-0.03	i	i	i
C/C(=N\NC(=O)c1nn(C)c(C)c1Br)c1ccc(NC(=O)C2CCCC2)cc1	i	i	0.96	i	i	i
O=C(NCCNC1CCC(c2ccccc2)CC1)c1cccs1 (stereo not given)	i	i	-2.72	i	158*	i
Cn1cc([N+](=O)[O-])c(C(=O)N2CCN(Cc3ccc4c(c3)OCO4)CC2)n1	i	i	0.19	i	i	i
